In ChEMBL document CHEMBL4330095, “Development of an anti-hepatitis B virus (HBV) agent through the structure-activity relationship of the interferon-like small compound CDM-3008” (Bioorg Med Chem, 2019):
pIC50: −log10 of the molar value. In brackets after ≈: the same amount, converted by molar mass. Activity calls are given as the source filed them. The rule behind the calls is not given here.

Tests used:
Hepatitis C virus = assay: Antiviral activity against HCV infected in human R6FLR-N replicon cells assessed as reduction in viral replication at 30 uM after 3 days by luciferase reporter gene assay; type: functional, Hepacivirus hominis; parameters: scale not given: the % may be the effect or the level left
Method in brief: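 R6FLR-N replicon cells, 3 × 10⁴ cells/well, grown in DMEM with 10% FBS and 500 μg/ml G418; compound added after 1 day, then 3 days of incubation. Luciferase read by Steady-Glo; percent inhibition at 30 μM expressed against DMSO control, mean of n = 2.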

[1] = Cytotoxicity against human […] cells harboring R6FLR-N replicons after 3 days by XTT assay; type: cell-based; parameters: concentration or dose not given beside the values; details: 72 h
Method in brief: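 Replicon cells seeded at 3 × 10⁴ cells/well and exposed to compound for 3 days; viability by XTT. Values given as percent at 30 μM against DMSO control, mean of n = 2.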

[2] = Solubility of the compound by HPLC-UV analysis; type: physicochemical
Method in brief: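 Dissolved compound solution injected into HPLC and peak area read by UV at 254 nm; concentration derived from a previously determined calibration curve.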

[3] = (§1) Antiviral activity against HBV genotype C infected in primary human hepatocytes PXB cells assessed as inhibition of viral DNA level after 14 days by qPCR analysis; type: functional, cell-based; details: Hepatitis B virus, 336 h
Method in brief: (§2)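 PXB cells (primary human hepatocytes from humanized-liver chimeric mice) in dHCGM, 37 °C, 5% CO2; infected with HBV C_AT at 3 genome equivalents/cell while treated with 0.01–10 μM compound; after 1 day, compound-containing medium exchanged every 3 or 4 days for 14 days. Cellular DNA purified and quantified, HBV DNA by qPCR; mean ± SE, n = 3.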

Hepatocyte = assay: Cytotoxicity against human primary hepatocytes PXB cells assessed as decrease in cell viability by RealTime-Glo MT assay; type: cell-based
Method in brief: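 Viability read by RealTime-Glo MT in HBV C_AT-infected PXB cells (3 genome equivalents/cell) given 0.01–10 μM compound from infection onward, with compound-containing medium exchanged every 3 or 4 days over 14 days; mean ± SE, n = 3.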

Homo sapiens = species: Homo sapiens; assay: Induction of IFN-stimulated gene expression response in human JHH7 cells assessed as upregulation of OAS1 mRNA expression at 3 to 30 uM after 3 days by qPCR analysis; type: functional, cell-based
Method in brief: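 JHH-7 hepatoma cells in DMEM with 10% FBS, 37 °C, 5% CO2, exposed to 3 and 30 μM compound for 3 days. Total RNA purified and its concentration measured by UV spectrophotometry before OAS-1 mRNA measurement; mean ± SE, n = 3.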

[4] = Half life in mouse liver microsomes at 29 umol/L preincubated for 5 mins followed by NADPH addition measured after 120 mins by HPLC analysis; type: ADME, Microsome
Method in brief: (§3)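 Compound (29 μmol/L, as added) combined with mouse or human liver microsomes (20 mg/mL stock), preincubated 5 min at 37 °C, then NADPH regenerating system added and incubated 0, 30, 60 or 120 min at 37 °C. Aliquots quenched in ice-cold MeOH, internal standard added, centrifuged; remaining compound quantified by HPLC against a calibration curve.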

[5] = Half life in human liver microsomes at 29 umol/L preincubated for 5 mins followed by NADPH addition measured after 120 mins by HPLC analysis; type: ADME, Microsome; method in brief: as §3
HBV genotype C [6] = assay: Antiviral activity against HBV genotype C infected in primary human hepatocytes PXB cells assessed as inhibition of viral DNA level at 0.32 to 32 uM incubated for 7 days by qPCR analysis; type: functional, cell-based
Method in brief: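 PXB cells in dHCGM infected with HBV C_AT, 3 genome equivalents/cell; medium exchanged every 3 or 4 days. After 28 days of infection, cells treated with the indicated concentrations for 7 days, pegylated IFNα2a run alongside. Cellular DNA purified and quantified, then HBV DNA measured by qPCR; mean ± SE, n = 3.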

HBV genotype C [7] = assay: as §1; type: functional, cell-based; method in brief: as §2

| solubility [2] | half-life at 29 µM [4] | half-life at 29 µM [5] | Structure (SMILES) | Activity (Hepatitis C virus) | Activity [1] | pIC50 [3] | Activity (Hepatocyte) | Activity (Homo sapiens) | Activity (HBV genotype C [6]) | Activity (HBV genotype C [7]) |
| --- | --- | --- | --- | --- | --- | --- | --- | --- | --- | --- |
| > 30000 µg/mL | > 120 min | > 120 min | Cl.O=C(NC1CCNCC1)c1cn2c(ccc3c(C(F)(F)F)cc(C(F)(F)F)nc32)n1 | 90.7% | 58.6% | 5.08 | Non-Toxic | inactive | – | – |
| – | – | – | COCc1nnc(-c2cn3c(ccc4c(C(F)(F)F)cc(C(F)(F)F)nc43)n2)o1 | 4.8% | -2.5% | – | – | – | – | – |
| < 100 µg/mL | – | – | O=C(Nc1ccccn1)c1cn2c(ccc3c(C(F)(F)F)cc(C(F)(F)F)nc32)n1 | 2.6% | 1.6% | – | – | – | – | – |
| – | – | – | CCCc1nnc(-c2cn3c(ccc4c(C(F)(F)F)cc(C(F)(F)F)nc43)n2)o1 | 15.3% | 8.5% | – | – | – | – | – |
| – | – | – | OCc1nnc(-c2cn3c(ccc4c(C(F)(F)F)cc(C(F)(F)F)nc43)n2)o1 | 12% | -7.4% | – | – | – | – | – |
| 920 µg/mL (≈ 2470 µM) | 58.2 min | 34.1 min | FC(F)(F)c1cc(C(F)(F)F)c2ccc3nc(-c4nnco4)cn3c2n1 | 90.1 - 92.1% | 3.1% | – | – | Active | Active | – |
| – | – | – | Cc1nnc(-c2cn3c(ccc4c(C(F)(F)F)cc(C(F)(F)F)nc43)n2)o1 | 89.8% | 4.3% | – | – | – | – | – |
| > 30000 µg/mL | – | – | Cl.NCCOc1cc(C(F)(F)F)c2ccc3nc(C(=O)Nc4ccncc4)cn3c2n1 | 78.2% | 51.8% | – | – | – | – | inactive |
| < 100 µg/mL | – | – | O=C(Nc1ccncc1)c1cn2c(ccc3c(C(F)(F)F)cc(C(F)(F)F)nc32)n1 | 40.1% | 4.2% | – | – | – | – | – |
| 19800 µg/mL | – | – | Cl.NCCOc1cc(C(F)(F)F)c2ccc3nc(-c4nnco4)cn3c2n1 | 28.1% | 5.7% | 5.00 | Non-Toxic | Active | – | – |
| < 100 µg/mL | – | – | O=C(Nc1cccnc1)c1cn2c(ccc3c(C(F)(F)F)cc(C(F)(F)F)nc32)n1 | 63.6% | 6.9% | – | – | – | – | – |
| – | – | – | O=C(c1cn2c(ccc3c(C(F)(F)F)cc(C(F)(F)F)nc32)n1)N1CCNCC1 | – | – | – | – | – | – | Active |
